ChEMBL document CHEMBL1152633, “Synthesis and biological evaluation of flavan-3-ol derivatives as positive modulators of GABAA receptors” (Bioorg Med Chem, 2009)

Key:
[1] = biological target: T1, GABA-A receptor; alpha-1/beta-2/gamma-2 (Homo sapiens) (UniProt P14867+P47870+P18507); assay: Modulatory activity at human GABAA alpha-1-beta-2-gamma-2L receptor expressed in Xenopus laevis oocytes assessed as potentiation of GABA EC5-induced currents at 30 uM by two-electrode voltage clamp assay; assay type: cell-based; conditions: Oocyte
Method in brief: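 Stage V–VI oocytes were injected with 2–3 ng cRNA (α:β:γ 1:1:2) and kept 3–4 days at 16 °C in ND96 with pyruvate, theophylline and gentamycin. Two-electrode voltage clamp was run in ND96 at pH 7.5 with 3 M KCl electrodes. Test drug was co-applied with GABA EC5, with a 5–10 min washout between applications. Currents were normalised to a reference modulator at the same concentration on the same cell (n ≤ 5).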

[2] = biological target: T1, GABA-A receptor; alpha-1/beta-2/gamma-2 (Homo sapiens); assay: Modulatory activity at human GABAA alpha-1-beta-2-gamma-2L receptor expressed in Xenopus laevis oocytes assessed as potentiation of GABA EC5-induced currents at 50 uM by two-electrode voltage clamp assay relative to untreated control; assay type: cell-based; conditions: Oocyte
Method in brief: (§1)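 Oocytes were injected with cRNA (α:β:γ 1:1:2) and incubated 3–4 days at 16 °C in ND96. TEVC was run in ND96 at pH 7.5, co-applying the drug at a range of concentrations with GABA EC5, with a 5–10 min washout between applications. Potentiation = (Idrug − IGABA) × 100/IGABA. Data are mean ± SEM, n ≥ 8, from at least two oocyte batches.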

[3] = biological target: T2, GABA-A receptor; alpha-1/beta-2/gamma-2 (Homo sapiens, UniProt P14867+P18507+P47870); assay: Modulatory activity at human GABAA alpha-1-beta-2-gamma-2L receptor expressed in Xenopus laevis oocytes assessed as potentiation of GABA EC5-induced currents by two-electrode voltage clamp assay; assay type: cell-based, Oocyte; method in brief: as §1
T2 sequence (P14867 whole entry): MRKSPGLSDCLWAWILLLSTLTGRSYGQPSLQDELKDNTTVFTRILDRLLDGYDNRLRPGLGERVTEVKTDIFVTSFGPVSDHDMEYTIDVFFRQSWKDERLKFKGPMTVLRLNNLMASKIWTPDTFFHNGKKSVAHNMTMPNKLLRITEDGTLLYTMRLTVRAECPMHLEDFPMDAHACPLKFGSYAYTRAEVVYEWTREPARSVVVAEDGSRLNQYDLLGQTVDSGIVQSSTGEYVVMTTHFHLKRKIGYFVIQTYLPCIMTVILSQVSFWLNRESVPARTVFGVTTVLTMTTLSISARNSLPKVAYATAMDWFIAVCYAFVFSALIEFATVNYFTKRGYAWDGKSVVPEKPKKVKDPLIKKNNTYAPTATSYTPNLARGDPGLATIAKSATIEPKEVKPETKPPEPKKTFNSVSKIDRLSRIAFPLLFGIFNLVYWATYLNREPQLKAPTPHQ
T2 sequence (P47870 whole entry): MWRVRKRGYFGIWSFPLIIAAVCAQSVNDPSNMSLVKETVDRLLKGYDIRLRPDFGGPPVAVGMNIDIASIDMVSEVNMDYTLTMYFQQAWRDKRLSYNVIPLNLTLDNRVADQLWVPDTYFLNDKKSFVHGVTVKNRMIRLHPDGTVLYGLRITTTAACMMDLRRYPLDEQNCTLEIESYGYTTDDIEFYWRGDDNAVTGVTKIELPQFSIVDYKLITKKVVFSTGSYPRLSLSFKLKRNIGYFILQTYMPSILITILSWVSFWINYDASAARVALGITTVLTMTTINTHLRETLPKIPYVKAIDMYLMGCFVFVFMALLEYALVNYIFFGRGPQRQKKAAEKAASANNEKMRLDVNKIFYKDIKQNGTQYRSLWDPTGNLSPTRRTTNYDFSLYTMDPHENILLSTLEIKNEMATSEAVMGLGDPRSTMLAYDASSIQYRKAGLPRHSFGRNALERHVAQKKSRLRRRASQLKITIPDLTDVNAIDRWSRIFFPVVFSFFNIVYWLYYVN
T2 sequence (P18507 whole entry): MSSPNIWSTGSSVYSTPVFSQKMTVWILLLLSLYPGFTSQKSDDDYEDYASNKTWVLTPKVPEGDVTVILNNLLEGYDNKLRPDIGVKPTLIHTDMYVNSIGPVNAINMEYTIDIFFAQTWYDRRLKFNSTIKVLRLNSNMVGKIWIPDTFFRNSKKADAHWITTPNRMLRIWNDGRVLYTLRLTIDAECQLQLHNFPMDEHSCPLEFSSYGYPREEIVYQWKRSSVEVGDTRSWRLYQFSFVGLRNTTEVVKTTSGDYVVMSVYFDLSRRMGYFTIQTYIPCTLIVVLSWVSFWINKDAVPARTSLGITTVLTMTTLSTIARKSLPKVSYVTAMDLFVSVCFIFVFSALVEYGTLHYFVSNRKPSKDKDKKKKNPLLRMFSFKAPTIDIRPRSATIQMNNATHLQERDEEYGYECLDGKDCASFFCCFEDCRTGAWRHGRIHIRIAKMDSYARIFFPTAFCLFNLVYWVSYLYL

[4] = biological target: T1, GABA-A receptor; alpha-1/beta-2/gamma-2 (Homo sapiens); assay: Modulatory activity at human GABAA alpha-1-beta-2-gamma-2L receptor expressed in Xenopus laevis oocytes assessed as potentiation of GABA EC5-induced currents at 30 uM by two-electrode voltage clamp assay relative to untreated control; assay type: cell-based; conditions: Oocyte; method in brief: as §1

SMILES | Activity [1] [%] | also measured
COc1ccc([C@@H]2Oc3cc(O)ccc3C[C@H]2OC(C)=O)cc1 | > 50 | fold change (FC) [2]: 10.5
COc1ccc([C@@H]2Oc3ccc(C)cc3C[C@H]2OC(C)=O)cc1OC | > 50 | 
COc1ccc([C@@H]2Oc3ccccc3C[C@H]2O)cc1 | < 50 | 
COc1ccc([C@H]2Oc3ccc(OC)cc3C[C@H]2OC(C)=O)cc1 | < 50 | 
COc1cc([C@@H]2Oc3ccccc3C[C@H]2OC(C)=O)cc(Br)c1OC | > 50 | 
COc1ccc([C@@H]2Oc3cc(O)ccc3C[C@H]2OC(C)=O)cc1OC | > 50 | EC50 [3]: 12.1 µM; fold change (FC) [4]: 12
COc1ccc([C@@H]2Oc3cc(O)ccc3C[C@@H]2OC(C)=O)cc1 | < 50 | 
COc1ccc([C@@H]2Oc3ccc(OC)cc3C[C@H]2OC(C)=O)cc1 | > 50 | EC50 [3]: 15 µM
COc1ccc([C@@H]2Oc3ccccc3C[C@H]2OC(C)=O)cc1 | 700 | EC50 [3]: 13.7 µM; fold change (FC) [2]: 8.5
COc1ccc([C@H]2Oc3cc(OCc4ccccc4)ccc3C[C@@H]2OC(C)=O)cc1OC | < 50 | 
COc1ccc([C@H]2Oc3cc(OCc4ccccc4)ccc3C[C@H]2OC(C)=O)cc1 | < 50 | 
COc1ccc([C@H]2Oc3ccccc3C[C@@H]2OC(C)=O)cc1OC | > 50 | 
COc1ccc([C@@H]2Oc3ccccc3C[C@@H]2OC(C)=O)cc1OC | < 50 | 
COc1ccc([C@H]2Oc3ccccc3C[C@H]2O)cc1 | < 50 | 
CC(=O)O[C@H]1Cc2ccccc2O[C@H]1c1ccc(OCc2ccccc2)cc1 | < 50 | 
COc1ccc([C@@H]2Oc3ccccc3C[C@@H]2OC(C)=O)cc1 | < 50 | 
CC(=O)O[C@H]1Cc2ccccc2O[C@@H]1c1ccc(OCc2ccccc2)cc1 | < 50 | 

Second part, led by results:

Activity [1] [%] | SMILES | also measured
< 50 | COc1ccc([C@H]2Oc3ccccc3C[C@H]2OC(C)=O)cc1 | 
< 50 | COc1ccc([C@H]2Oc3ccc(C)cc3C[C@@H]2OC(C)=O)cc1OC | 
< 50 | CC(=O)O[C@H]1Cc2ccccc2O[C@@H]1c1ccc(O)cc1 | 
< 50 | CC(=O)O[C@H]1Cc2ccccc2O[C@H]1c1ccc(O)cc1 | 
> 50 | COc1ccc([C@@H]2Oc3ccccc3C[C@H]2OC(C)=O)cc1OC | EC50 [3]: 6.68 µM; fold change (FC) [4]: 14.7
> 50 | COc1ccc([C@H]2Oc3ccccc3C[C@@H]2OC(C)=O)cc1 | 
< 50 | COc1ccc([C@@H]2Oc3cc(OCc4ccccc4)ccc3C[C@H]2OC(C)=O)cc1OC | 
< 50 | COc1ccc([C@H]2Oc3cc(O)ccc3C[C@@H]2OC(C)=O)cc1OC | 
> 50 | CC(=O)O[C@H]1Cc2ccccc2O[C@@H]1c1ccc2c(c1)OCO2 | 
> 50 | CC(=O)O[C@@H]1Cc2ccccc2O[C@H]1c1ccc2c(c1)OCO2 | 
< 50 | COc1ccc([C@@H]2Oc3cc(OCc4ccccc4)ccc3C[C@H]2OC(C)=O)cc1 | 
